Test results reported in ChEMBL document CHEMBL1649207, “Role of porins in the susceptibility of Mycobacterium smegmatis and Mycobacterium chelonae to aldehyde-based disinfectants and drugs” (2009).
In brackets after ≈: the same amount, converted by molar mass. Activity calls are given as the source filed them. No cut-off for these calls is given here.

What was measured:
[1] = test system: Mycolicibacterium smegmatis; assay: Antimicrobial activity against Mycobacterium smegmatis str. MC2 155 harboring embB mutant gene; format: functional, organism-based
[2] = test system: Mycolicibacterium smegmatis; assay: Antimicrobial activity against Mycobacterium smegmatis str. MC2 155 deficient in production of lipomannan and lipoarabinomannan; format: functional, organism-based
Mycobacteroides chelonae [3] = assay: Antimicrobial activity against Mycobacterium chelonae 9917 harboring pZS01 carrying mspA gene by resazurine microtiter assay; format: functional
[4] = test system: Mycolicibacterium smegmatis; assay: Antimicrobial activity against MspA-deficient Mycobacterium smegmatis str. MC2 155; format: functional, organism-based
[5] = test system: Mycolicibacterium smegmatis; assay: Antimicrobial activity against Lsr2-deficient Mycobacterium smegmatis str. MC2 155; format: functional, organism-based
[6] = test system: Mycolicibacterium smegmatis; assay: Antimicrobial activity against Mycobacterium smegmatis str. MC2 155 deficient in glycopeptidolipid biosynthesis; format: functional, organism-based
[7] = test system: Mycolicibacterium smegmatis; assay: Antimicrobial activity against Mycobacterium smegmatis str. MC2 155 deficient in mycothiol biosynthesis; format: functional, organism-based
[8] = test system: Mycolicibacterium smegmatis; assay: Antimicrobial activity against Mycobacterium smegmatis str. MC2 155 deficient in production of lipomannan and produces truncated lipoarabinomannan; format: functional, organism-based
Mycobacteroides chelonae [9] = assay: Antimicrobial activity against Mycobacterium chelonae ATCC 35752 harboring pZS01 carrying mspA gene by resazurine microtiter assay; format: functional
[10] = test system: Mycolicibacterium smegmatis; assay: Antimicrobial activity against Mycobacterium smegmatis str. MC2 155 harboring embA mutant gene; format: functional, organism-based
[11] = test system: Mycolicibacterium smegmatis; assay: Antimicrobial activity against MspA- and MspC-deficient Mycobacterium smegmatis str. MC2 155; format: functional, organism-based
[12] = test system: Mycolicibacterium smegmatis; assay: Antimicrobial activity against Mycobacterium smegmatis str. MC2 155 deficient in production of polar phosphatidylinositol mannoside; format: functional, organism-based
Mycobacteroides chelonae [13] = assay: Antimicrobial activity against Mycobacterium chelonae 9917 by resazurine microtiter assay; format: functional
How it was run: (§1)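 Colorimetric resazurin microtiter MIC assay in 7H9-oleic acid-albumin-dextrose-catalase broth at 30°C, with well-dispersed bacteria. Growth was also checked by visual scanning to confirm the readings. At least three repeats on independent culture batches.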

Mycobacteroides chelonae [14] = assay: Antimicrobial activity against Mycobacterium chelonae ATCC 35752 by resazurine microtiter assay; format: functional; how it was run: as §1
[15] = Mycobacteroides chelonae, 9917, Urine

Compound	MIC (Mycobacteroides chelonae [13]) [µg/mL]	MIC (Mycobacteroides chelonae [14]) [µg/mL]	MIC (Mycobacteroides chelonae [3]; [15]) [µg/mL]	MIC (Mycobacteroides chelonae [9]; ATCC 35752, Urine) [µg/mL]	also measured
O=CCCCC=O					Activity [1]: Active; Activity [2]: inactive; Activity (Mycobacteroides chelonae [3]; Urine): Active; Activity [4]: inactive; Activity [5]: inactive; Activity [6]: inactive; Activity [7]: inactive; Activity [8]: Active; Activity (Mycobacteroides chelonae [9]; Urine): Active; Activity [10]: Active; Activity [11]: inactive; Activity [12]: inactive
O=Cc1ccccc1C=O					Activity (Mycobacteroides chelonae [3]; Urine): Active; Activity (Mycobacteroides chelonae [9]; Urine): Active
CC1(C)S[C@@H]2[C@H](NC(=O)[C@H](N)c3ccccc3)C(=O)N2[C@H]1C(=O)O [AMPICILLIN]	> 500	> 500			
CC[C@H]1OC(=O)[C@H](C)[C@@H](O[C@H]2C[C@@](C)(OC)[C@@H](O)[C@H](C)O2)[C@H](C)[C@@H](O[C@@H]2O[C@H](C)C[C@H](N(C)C)[C@H]2O)[C@](C)(O)C[C@@H](C)CN(C)[C@H](C)[C@@H](O)[C@]1(C)O [AZITHROMYCIN]	500 (≈ 668 µM)	500 (≈ 668 µM)	500 (≈ 668 µM)	500 (≈ 668 µM)	
O=C(N[C@H](CO)[C@H](O)c1ccc([N+](=O)[O-])cc1)C(Cl)Cl [CHLORAMPHENICOL]	> 500	> 500	50 (≈ 155 µM)	50 (≈ 155 µM)	
O=C(O)c1cn(C2CC2)c2cc(N3CCNCC3)c(F)cc2c1=O [CIPROFLOXACIN]	5 (≈ 15.1 µM)	1.5 (≈ 4.53 µM)	1 (≈ 3.02 µM)	2.5 (≈ 7.54 µM)	
CC[C@H]1OC(=O)[C@H](C)[C@@H](O[C@H]2C[C@@](C)(OC)[C@@H](O)[C@H](C)O2)[C@H](C)[C@@H](O[C@@H]2O[C@H](C)C[C@H](N(C)C)[C@H]2O)[C@](C)(OC)C[C@@H](C)C(=O)[C@H](C)[C@@H](O)[C@]1(C)O [CLARITHROMYCIN]	> 250	25 (≈ 33.4 µM)	25 (≈ 33.4 µM)	50 (≈ 66.8 µM)	
CC[C@H]1OC(=O)[C@H](C)[C@@H](O[C@H]2C[C@@](C)(OC)[C@@H](O)[C@H](C)O2)[C@H](C)[C@@H](O[C@@H]2O[C@H](C)C[C@H](N(C)C)[C@H]2O)[C@](C)(O)C[C@@H](C)C(=O)[C@H](C)[C@@H](O)[C@]1(C)O [ERYTHROMYCIN]	500 (≈ 681 µM)	20 (≈ 27.3 µM)	1 (≈ 1.36 µM)	0.25 (≈ 0.341 µM)	
CC[C@@H](CO)NCCN[C@@H](CC)CO [ETHAMBUTOL]	> 500	> 500	250 (≈ 1220 µM)	25 (≈ 122 µM)	
CCc1cc(C(N)=S)ccn1 [ETHIONAMIDE]	> 400	> 400	50 (≈ 301 µM)	50 (≈ 301 µM)	
CN[C@@H]1C[C@H](N)[C@@H](O)[C@H](O[C@H]2O[C@H](CO)[C@H](O)[C@@H]3O[C@@]4(O[C@@H]23)O[C@H]([C@H](N)CO)[C@H](O)[C@H](O)[C@H]4O)[C@H]1O [HYGROMYCIN]	> 500	> 500			
NNC(=O)c1ccncc1 [ISONIAZID]	> 400	> 400			
NC[C@H]1O[C@H](O[C@H]2[C@H](O)[C@@H](O[C@H]3O[C@H](CO)[C@@H](O)[C@H](N)[C@H]3O)[C@H](N)C[C@@H]2N)[C@H](O)[C@@H](O)[C@@H]1O [KANAMYCIN]	10 (≈ 20.6 µM)	50 (≈ 103 µM)			
CC(=O)NC[C@H]1CN(c2ccc(N3CCOCC3)c(F)c2)C(=O)O1 [LINEZOLID]	100 (≈ 296 µM)	25 (≈ 74.1 µM)	1 (≈ 2.96 µM)	5 (≈ 14.8 µM)	
CCn1cc(C(=O)O)c(=O)c2cc(F)c(N3CCNCC3)cc21 [NORFLOXACIN]	5 (≈ 15.7 µM)	5 (≈ 15.7 µM)			
NC(=O)c1cnccn1 [PYRAZINAMIDE]	> 500	> 500			
CO[C@H]1/C=C/O[C@@]2(C)Oc3c(C)c(O)c4c(O)c(c(/C=N/N5CCN(C)CC5)c(O)c4c3C2=O)NC(=O)/C(C)=C\C=C\[C@H](C)[C@H](O)[C@@H](C)[C@@H](O)[C@@H](C)[C@H](OC(C)=O)[C@@H]1C [RIFAMPIN]	> 500	25 (≈ 30.4 µM)	100 (≈ 122 µM)	5 (≈ 6.08 µM)	
CN[C@@H]1[C@H](O[C@H]2[C@H](O[C@H]3[C@H](O)[C@@H](O)[C@H](N=C(N)N)[C@@H](O)[C@@H]3N=C(N)N)O[C@@H](C)[C@]2(O)C=O)O[C@@H](CO)[C@H](O)[C@H]1O [STREPTOMYCIN]	10 (≈ 17.2 µM)	200 (≈ 344 µM)	10 (≈ 17.2 µM)	250 (≈ 430 µM)	
CN(C)[C@@H]1C(O)=C(C(N)=O)C(=O)[C@@]2(O)C(O)=C3C(=O)c4c(O)cccc4[C@@](C)(O)[C@H]3C[C@@H]12 [TETRACYCLINE]	> 500	50 (≈ 113 µM)	25 (≈ 56.3 µM)	5 (≈ 11.3 µM)	
NC[C@H]1O[C@H](O[C@H]2[C@H](O)[C@@H](O[C@H]3O[C@H](CO)[C@@H](O)[C@H](N)[C@H]3O)[C@H](N)C[C@@H]2N)[C@H](N)C[C@@H]1O [TOBRAMYCIN]	25 (≈ 53.5 µM)	25 (≈ 53.5 µM)			
CN[C@H](CC(C)C)C(=O)N[C@H]1C(=O)N[C@@H](CC(N)=O)C(=O)N[C@H]2C(=O)N[C@H]3C(=O)N[C@H](C(=O)N[C@H](C(=O)O)c4cc(O)cc(O)c4-c4cc3ccc4O)[C@H](O)c3ccc(c(Cl)c3)Oc3cc2cc(c3O[C@@H]2O[C@H](CO)[C@@H](O)[C@H](O)[C@H]2O[C@H]2C[C@](C)(N)[C@H](O)[C@H](C)O2)Oc2ccc(cc2Cl)[C@H]1O [VANCOMYCIN]	> 500	5 (≈ 3.45 µM)	25 (≈ 17.3 µM)	5 (≈ 3.45 µM)	
GENTAMICIN	15	7.5			MIC (Mycobacteroides chelonae [3]; Urine): 20 µg/mL; MIC (Mycobacteroides chelonae [9]; Urine): 7.5 µg/mL
